# Reference: ChEMBL document CHEMBL1123672, “Structure-activity relationships of sparsomycin and its analogues. Inhibition of peptide bond formation in cell-free systems and of L1210 and bacterial cell growth” (J Med Chem, 1987)
# Test system: not listed separately
# Assay: Effect of 2-propanol on inhibition of the fragment reaction in the presence of 10 uM of compound was determined
# Type: functional
# Conditions: in the assay text read “100 uM” for “10 uM”
# Summary of the method: (§1)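 Solvent comparison: the fragment reaction (ribosomes with puromycin acceptor and N-acetyl-[³H]Leu-ACCAC(U) donor, in Tris-HCl pH 7.4/KCl/Mg acetate buffer) was run with methanol, ethanol, 2-propanol or butanol as the required organic solvent. Read-out is percent inhibition at the fixed drug level given in each line; series A and B are separate experiments.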
row,SMILES,inhibition [%]
1,CCCCCCCCCC[S+]([O-])CC(CO)NC(=O)/C=C/c1c(C)nc(O)nc1O (stereo not given),12

# Test system: not listed separately
# Assay: Effect of ethanol on inhibition of the fragment reaction in the presence of 10 uM of compound was determined from Expt-A
# Conditions: not given
# Summary of the method: as §1
row,Inhibition [%],SMILES
1,91,CSC[S@+]([O-])C[C@H](CO)NC(=O)/C=C/c1c(C)[nH]c(=O)[nH]c1=O

# Test system: Escherichia coli
# Assay: Ability to inhibit the peptide bond formation by fragment reaction in Escherichia coli was determined
# Type: functional
# Conditions: read-out: ED50 (the source's name)
# Summary of the method: (§2)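 Fragment reaction: ribosomes (1 mg/mL, from E. coli MRE600 or S. cerevisiae Y166) in 150 μL of 33 mM Tris-HCl pH 7.4, 270 mM KCl, 13 mM Mg acetate, with 2 mM puromycin, 1 pmol N-acetyl-[³H]Leu-ACCAC(U) donor (ribonuclease T1 fragment of N-acetyl-[³H]Leu-tRNA), 33% methanol and test drug; no mRNA or small subunit. Values are averages of three experiments.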
row,EC50 [µM],SMILES
1,3.2,CSC[S@+]([O-])C[C@H](CO)NC(=O)/C=C/c1c(C)[nH]c(=O)[nH]c1=O
2,4.5,CCC[S+]([O-])CC(CO)NC(=O)/C=C/c1c(C)nc(O)nc1O (stereo not given)
3,5000,CCCCCCCCCC[S+]([O-])CC(CO)NC(=O)/C=C/c1c(C)nc(O)nc1O (stereo not given)

# Test system: not listed separately
# Assay: Effect of butanol on inhibition of the fragment reaction in the presence of 10 uM of compound was determined from Expt-A
# Conditions: not given
# Summary of the method: as §1
row,Inhibition [%],SMILES
1,86,CSC[S@+]([O-])C[C@H](CO)NC(=O)/C=C/c1c(C)[nH]c(=O)[nH]c1=O

# Test system: not listed separately
# Assay: Effect of methanol on inhibition of the fragment reaction in the presence of 20 uM of compound was determined from Expt-B
# Conditions: not given
# Summary of the method: as §1
row,Inhibition [%],SMILES
1,64,CSC[S@+]([O-])C[C@H](CO)NC(=O)/C=C/c1c(C)[nH]c(=O)[nH]c1=O

# Test system: Saccharomyces cerevisiae
# Assay: Ability to inhibit the peptide bond formation by fragment reaction in Saccharomyces cerevisiae was determined
# Type: functional
# Conditions: read-out: ED50 (the source's name)
# Summary of the method: as §2
row,EC50 [µM],SMILES
1,2.8,CSC[S@+]([O-])C[C@H](CO)NC(=O)/C=C/c1c(C)[nH]c(=O)[nH]c1=O
2,6.2,CCC[S+]([O-])CC(CO)NC(=O)/C=C/c1c(C)nc(O)nc1O (stereo not given)
3,700,CCCCCCCCCC[S+]([O-])CC(CO)NC(=O)/C=C/c1c(C)nc(O)nc1O (stereo not given)

# Test system: not listed separately
# Assay: Effect of methanol on inhibition of the fragment reaction in the presence of 10 uM of compound was determined
# Type: functional
# Conditions: in the assay text read “100 uM” for “10 uM”
# Summary of the method: as §1
row,SMILES,inhibition [%]
1,CCCCCCCCCC[S+]([O-])CC(CO)NC(=O)/C=C/c1c(C)nc(O)nc1O (stereo not given),44

# Test system: not listed separately
# Assay: Effect of butanol on inhibition of the fragment reaction in the presence of 10 uM of compound was determined
# Type: functional
# Conditions: in the assay text read “100 uM” for “10 uM”
# Summary of the method: as §1
row,SMILES,inhibition [%]
1,CCCCCCCCCC[S+]([O-])CC(CO)NC(=O)/C=C/c1c(C)nc(O)nc1O (stereo not given),15

# Test system: not listed separately
# Assay: Ability to inhibit the bacterial growth of Escherichia coli (MRE600) by 50% was determined.
# Type: functional
# Set-up: reference not given here
# Conditions: not given
row,SMILES,Ratio
1,CSC[S@+]([O-])C[C@H](CO)NC(=O)/C=C/c1c(C)[nH]c(=O)[nH]c1=O,1
2,CCC[S+]([O-])CC(CO)NC(=O)/C=C/c1c(C)nc(O)nc1O (stereo not given),0.3
3,CCCCCCCCCC[S+]([O-])CC(CO)NC(=O)/C=C/c1c(C)nc(O)nc1O (stereo not given),3.6

# Test system: Escherichia coli
# Assay: Ability to inhibit the peptide bond formation by puromycin reaction in Escherichia coli was determined
# Type: functional
# Conditions: read-out: ED50 (the source's name)
row,EC50 [µM],SMILES
1,0.1,CSC[S@+]([O-])C[C@H](CO)NC(=O)/C=C/c1c(C)[nH]c(=O)[nH]c1=O
2,0.23,CCC[S+]([O-])CC(CO)NC(=O)/C=C/c1c(C)nc(O)nc1O (stereo not given)
3,0.08,CCCCCCCCCC[S+]([O-])CC(CO)NC(=O)/C=C/c1c(C)nc(O)nc1O (stereo not given)

# Test system: Escherichia coli
# Assay: Ability to inhibit the phenylalanine synthesis in Escherichia coli was determined
# Type: functional
# Conditions: read-out: ED50 (the source's name)
# Summary of the method: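 Poly(U)-directed [³H]Phe polymerization with E. coli MRE600 ribosomes ([…]) and S-100. The reaction was started with 30 μM [³H]Phe and run 30 min at 37 °C. TCA-insoluble counts were taken on glass-fiber filters. Averages of three experiments.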
row,EC50 [µM],SMILES
1,8.5,CSC[S@+]([O-])C[C@H](CO)NC(=O)/C=C/c1c(C)[nH]c(=O)[nH]c1=O
2,140,CCC[S+]([O-])CC(CO)NC(=O)/C=C/c1c(C)nc(O)nc1O (stereo not given)
3,1.8,CCCCCCCCCC[S+]([O-])CC(CO)NC(=O)/C=C/c1c(C)nc(O)nc1O (stereo not given)

# Test system: not listed separately
# Assay: Effect of 2-propanol on inhibition of the fragment reaction in the presence of 10 uM of compound was determined from Expt-A
# Conditions: not given
# Summary of the method: as §1
row,Inhibition [%],SMILES
1,64,CSC[S@+]([O-])C[C@H](CO)NC(=O)/C=C/c1c(C)[nH]c(=O)[nH]c1=O

# Test system: L1210
# Assay: Ability to inhibit the colony formation of leukemia L1210 cells in agar medium (0.3%) was determined
# Type: functional
# Conditions: Mus musculus, read-out: ID50 (the source's name)
row,IC50 [µM],SMILES
1,0.4,CSC[S@+]([O-])C[C@H](CO)NC(=O)/C=C/c1c(C)[nH]c(=O)[nH]c1=O
2,0.75,CCC[S+]([O-])CC(CO)NC(=O)/C=C/c1c(C)nc(O)nc1O (stereo not given)
3,0.14,CCCCCCCCCC[S+]([O-])CC(CO)NC(=O)/C=C/c1c(C)nc(O)nc1O (stereo not given)

# Test system: not listed separately
# Assay: Effect of ethanol on inhibition of the fragment reaction in the presence of 20 uM of compound was determined from Expt-B
# Conditions: not given
# Summary of the method: as §1
row,Inhibition [%],SMILES
1,92,CSC[S@+]([O-])C[C@H](CO)NC(=O)/C=C/c1c(C)[nH]c(=O)[nH]c1=O

# Test system: Saccharomyces cerevisiae
# Assay: Ability to inhibit the phenylalanine synthesis in Saccharomyces cerevisiae was determined
# Type: functional
# Conditions: read-out: ED50 (the source's name)
# Summary of the method: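 Yeast (S. cerevisiae Y166) ribosomes and S-100 in the same poly(U)/[³H]Phe mix as the E. coli assay, with 20 mM creatine phosphate and 50 μg/mL creatine phosphokinase as the energy system. Incubation was 30 min at 30 °C. Cold 10% TCA precipitate was filter-counted. Averages of three experiments.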
row,EC50 [µM],SMILES
1,5.2,CSC[S@+]([O-])C[C@H](CO)NC(=O)/C=C/c1c(C)[nH]c(=O)[nH]c1=O
2,42,CCC[S+]([O-])CC(CO)NC(=O)/C=C/c1c(C)nc(O)nc1O (stereo not given)
3,0.2,CCCCCCCCCC[S+]([O-])CC(CO)NC(=O)/C=C/c1c(C)nc(O)nc1O (stereo not given)

# Test system: not listed separately
# Assay: Effect of ethanol on inhibition of the fragment reaction in the presence of 10 uM of compound was determined
# Type: functional
# Conditions: in the assay text read “100 uM” for “10 uM”
# Summary of the method: as §1
row,SMILES,inhibition [%]
1,CCCCCCCCCC[S+]([O-])CC(CO)NC(=O)/C=C/c1c(C)nc(O)nc1O (stereo not given),35

# Test system: not listed separately
# Assay: Effect of methanol on inhibition of the fragment reaction in the presence of 10 uM of compound was determined from Expt-A
# Conditions: not given
# Summary of the method: as §1
row,Inhibition [%],SMILES
1,57,CSC[S@+]([O-])C[C@H](CO)NC(=O)/C=C/c1c(C)[nH]c(=O)[nH]c1=O

# Test system: Saccharolobus solfataricus
# Assay: Ability to inhibit the phenylalanine synthesis in Sulfolobus solfataricus was determined
# Type: functional
# Conditions: read-out: ED50 (the source's name)
row,EC50 [µM],SMILES
1,900,CSC[S@+]([O-])C[C@H](CO)NC(=O)/C=C/c1c(C)[nH]c(=O)[nH]c1=O
2,1000,CCC[S+]([O-])CC(CO)NC(=O)/C=C/c1c(C)nc(O)nc1O (stereo not given)
3,30,CCCCCCCCCC[S+]([O-])CC(CO)NC(=O)/C=C/c1c(C)nc(O)nc1O (stereo not given)

# Test system: not listed separately
# Assay: Effect of 2-propanol on inhibition of the fragment reaction in the presence of 20 uM of compound was determined from Expt-B
# Conditions: not given
# Summary of the method: as §1
row,Inhibition [%],SMILES
1,76,CSC[S@+]([O-])C[C@H](CO)NC(=O)/C=C/c1c(C)[nH]c(=O)[nH]c1=O
